Assay results published in ChEMBL document CHEMBL5303300, “EUbOPEN Chemogenomics Library - Multiplex” (2023).
“And” between values parts separate entries of the source, which are not always exact repeats. Equal values may be shown once.

Test system: Fibroblast
Assay: Multiplex assay against human fibroblast
Assay type: toxicity, cell-based
Conditions: number of replicates 2
Method in brief: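 Values for tubulin, mitochondrial-mass and membrane-permeability phenotypes are per cents of cells with healthy nuclei. These cells were identified by CellPathfinder machine-learning gating of live cells that had been stained at seeding with Hoechst33342, BioTracker Green Microtubule Cytoskeleton Dye, MitoTracker Red and Annexin V Alexa Fluor 680 and imaged on a CQ1 microscope at 37°C and 5% CO2 after compound addition. The gating first set Hoechst high-intensity objects apart from normal cells, then split normal cells into healthy, pyknosed or fragmented nuclei, and pyknosed cells into mitotic or apoptotic.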

[1] = 12 h, 1 µM, compound concentration 1 uM
[2] = 12 h, 10 µM, compound concentration 10 uM
[3] = 24 h, 1 µM, compound concentration 1 uM
[4] = 24 h, 10 µM, compound concentration 10 uM
[5] = 48 h, 1 µM, compound concentration 1 uM
[6] = 48 h, 10 µM, compound concentration 10 uM

Cc1cn(CCN2CCN(c3ccccc3-c3cc(C#N)cc(C(=O)NCCCN4CCCC4)c3)CC2)c2ccccc12
Population Apoptotic (%) [1]: 16% and 47% | Population Fragmented Nuclei (%) [1]: 13% and 14% | Population Healthy Nuclei (%) [1]: 70% and 63% | Population Hoechst High Intensity Objects (%) [1]: 0% | Population Membrane Permeable-Phenotype (%) [1]: 10% and 8% | Population Mitochondria Different-Phenotype (%) [1]: 1% and 5% | Population Mitotic Cells (%) [1]: 83% and 52% | Population Normal (%) [1]: 100% | Population Pyknosed Nuclei (%) [1]: 16% and 21% | Population Tubulin-Different-Phenotype (%) [1]: 41% and 35% | Total Cell Count [1]: 222 and 214 | Population Apoptotic (%) [2]: 40% and 37% | Population Fragmented Nuclei (%) [2]: 28% and 31% | Population Healthy Nuclei (%) [2]: 51% and 56% | Population Hoechst High Intensity Objects (%) [2]: 0% | Population Membrane Permeable-Phenotype (%) [2]: 7% and 5% | Population Mitochondria Different-Phenotype (%) [2]: 20% and 17% | Population Mitotic Cells (%) [2]: 59% and 62% | Population Normal (%) [2]: 100% | Population Pyknosed Nuclei (%) [2]: 19% and 12% | Population Tubulin-Different-Phenotype (%) [2]: 82% and 83% | Total Cell Count [2]: 248 and 358 | Population Apoptotic (%) [3]: 33% and 60% | Population Fragmented Nuclei (%) [3]: 14% and 20% | Population Healthy Nuclei (%) [3]: 73% and 65% | Population Hoechst High Intensity Objects (%) [3]: 0% | Population Membrane Permeable-Phenotype (%) [3]: 5% and 3% | Population Mitochondria Different-Phenotype (%) [3]: 3% and 10% | Population Mitotic Cells (%) [3]: 66% and 39% | Population Normal (%) [3]: 100% | Population Pyknosed Nuclei (%) [3]: 11% and 13% | Population Tubulin-Different-Phenotype (%) [3]: 37% and 33% | Total Cell Count [3]: 209 and 243 | Population Apoptotic (%) [4]: 81% and 82% | Population Fragmented Nuclei (%) [4]: 17% and 27% | Population Healthy Nuclei (%) [4]: 57% and 55% | Population Hoechst High Intensity Objects (%) [4]: 0% | Population Membrane Permeable-Phenotype (%) [4]: 2% | Population Mitochondria Different-Phenotype (%) [4]: 51% and 58% | Population Mitotic Cells (%) [4]: 18% and 17% | Population Normal (%) [4]: 99% | Population Pyknosed Nuclei (%) [4]: 25% and 17% | Population Tubulin-Different-Phenotype (%) [4]: 93% and 88% | Total Cell Count [4]: 197 and 332 | Population Apoptotic (%) [5]: 44% and 76% | Population Fragmented Nuclei (%) [5]: 19% and 24% | Population Healthy Nuclei (%) [5]: 77% and 70% | Population Hoechst High Intensity Objects (%) [5]: 0% | Population Membrane Permeable-Phenotype (%) [5]: 2% and 3% | Population Mitochondria Different-Phenotype (%) [5]: 0% and 3% | Population Mitotic Cells (%) [5]: 55% and 23% | Population Normal (%) [5]: 100% and 99% | Population Pyknosed Nuclei (%) [5]: 3% and 5% | Population Tubulin-Different-Phenotype (%) [5]: 23% and 17% | Total Cell Count [5]: 241 and 237 | Population Apoptotic (%) [6]: 95% | Population Fragmented Nuclei (%) [6]: 9% and 17% | Population Healthy Nuclei (%) [6]: 46% and 62% | Population Hoechst High Intensity Objects (%) [6]: 1% and 0% | Population Membrane Permeable-Phenotype (%) [6]: 6% and 1% | Population Mitochondria Different-Phenotype (%) [6]: 75% and 67% | Population Mitotic Cells (%) [6]: 4% | Population Normal (%) [6]: 98% and 99% | Population Pyknosed Nuclei (%) [6]: 43% and 19% | Population Tubulin-Different-Phenotype (%) [6]: 93% and 91% | Total Cell Count [6]: 144 and 240

CC(C)S(=O)(=O)c1ccccc1Nc1nc(N[C@@H]2CCCN(CCCCCCCNC(=O)COc3cccc4c3C(=O)N(C3CCC(=O)NC3=O)C4=O)C2)ncc1Cl (some centres not stated)
Population Apoptotic (%) [1]: 55% and 64% | Population Fragmented Nuclei (%) [1]: 12% and 11% | Population Healthy Nuclei (%) [1]: 50% | Population Hoechst High Intensity Objects (%) [1]: 0% | Population Membrane Permeable-Phenotype (%) [1]: 15% and 11% | Population Mitochondria Different-Phenotype (%) [1]: 4% and 2% | Population Mitotic Cells (%) [1]: 44% and 35% | Population Normal (%) [1]: 100% | Population Pyknosed Nuclei (%) [1]: 37% and 38% | Population Tubulin-Different-Phenotype (%) [1]: 40% and 37% | Total Cell Count [1]: 181 and 196 | Population Apoptotic (%) [2]: 65% and 48% | Population Fragmented Nuclei (%) [2]: 12% and 16% | Population Healthy Nuclei (%) [2]: 42% and 33% | Population Hoechst High Intensity Objects (%) [2]: 0% and 1% | Population Membrane Permeable-Phenotype (%) [2]: 56% and 36% | Population Mitochondria Different-Phenotype (%) [2]: 22% and 30% | Population Mitotic Cells (%) [2]: 34% and 52% | Population Normal (%) [2]: 99% and 98% | Population Pyknosed Nuclei (%) [2]: 44% and 49% | Population Tubulin-Different-Phenotype (%) [2]: 72% and 32% | Total Cell Count [2]: 231 and 205 | Population Apoptotic (%) [3]: 68% and 83% | Population Fragmented Nuclei (%) [3]: 10% | Population Healthy Nuclei (%) [3]: 51% | Population Hoechst High Intensity Objects (%) [3]: 0% | Population Membrane Permeable-Phenotype (%) [3]: 7% and 4% | Population Mitochondria Different-Phenotype (%) [3]: 9% and 4% | Population Mitotic Cells (%) [3]: 31% and 16% | Population Normal (%) [3]: 99% and 100% | Population Pyknosed Nuclei (%) [3]: 37% | Population Tubulin-Different-Phenotype (%) [3]: 27% and 15% | Total Cell Count [3]: 171 and 175 | Population Apoptotic (%) [4]: 74% and 79% | Population Fragmented Nuclei (%) [4]: 13% and 14% | Population Healthy Nuclei (%) [4]: 32% and 33% | Population Hoechst High Intensity Objects (%) [4]: 1% | Population Membrane Permeable-Phenotype (%) [4]: 32% and 19% | Population Mitochondria Different-Phenotype (%) [4]: 36% and 39% | Population Mitotic Cells (%) [4]: 26% and 20% | Population Normal (%) [4]: 98% | Population Pyknosed Nuclei (%) [4]: 53% and 51% | Population Tubulin-Different-Phenotype (%) [4]: 68% and 75% | Total Cell Count [4]: 188 and 232 | Population Apoptotic (%) [5]: 63% and 73% | Population Fragmented Nuclei (%) [5]: 15% and 12% | Population Healthy Nuclei (%) [5]: 44% and 43% | Population Hoechst High Intensity Objects (%) [5]: 0% | Population Membrane Permeable-Phenotype (%) [5]: 18% and 9% | Population Mitochondria Different-Phenotype (%) [5]: 5% and 8% | Population Mitotic Cells (%) [5]: 36% and 26% | Population Normal (%) [5]: 99% and 100% | Population Pyknosed Nuclei (%) [5]: 40% and 43% | Population Tubulin-Different-Phenotype (%) [5]: 31% and 36% | Total Cell Count [5]: 173 and 163 | Population Apoptotic (%) [6]: 79% and 83% | Population Fragmented Nuclei (%) [6]: 17% and 13% | Population Healthy Nuclei (%) [6]: 36% and 32% | Population Hoechst High Intensity Objects (%) [6]: 2% and 0% | Population Membrane Permeable-Phenotype (%) [6]: 36% and 34% | Population Mitochondria Different-Phenotype (%) [6]: 14% and 22% | Population Mitotic Cells (%) [6]: 20% and 16% | Population Normal (%) [6]: 97% and 99% | Population Pyknosed Nuclei (%) [6]: 46% and 53% | Population Tubulin-Different-Phenotype (%) [6]: 73% and 60% | Total Cell Count [6]: 196 and 232
